From paper PMC2889702 (ACS chemical neuroscience, 2010)
Entries after “also recorded” stand apart in the source; their conditions may differ. Values belong to the molecule of their own block, whether it stands above or below them.

Experiments:
Assay type in all cases: cell-based
rat mGluR1 = rat mGluR1 (Rattus norvegicus, UniProt P23385)
Method in brief: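 Rat mGluR1 stably expressed in BHK cells. Test compound run as a full 1:3 serial-dilution concentration–response, top final concentration 30 μM. Cells preincubated ~2.5 min with compound, then given an EC20 glutamate concentration, then EC80 glutamate 2 min later. Antagonism taken as blockade of the EC80 response. Data normalized to percent maximal glutamate response.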

human mGluR4 [1] = biological target: T1, human mGluR4 (Homo sapiens, UniProt Q14833); experiment: calcium mobilization potency assay; conditions: for fold increase in potency against hmGluR4: compared to PHCCC / (−)-PHCCC
T1 sequence (Q14833 33-912): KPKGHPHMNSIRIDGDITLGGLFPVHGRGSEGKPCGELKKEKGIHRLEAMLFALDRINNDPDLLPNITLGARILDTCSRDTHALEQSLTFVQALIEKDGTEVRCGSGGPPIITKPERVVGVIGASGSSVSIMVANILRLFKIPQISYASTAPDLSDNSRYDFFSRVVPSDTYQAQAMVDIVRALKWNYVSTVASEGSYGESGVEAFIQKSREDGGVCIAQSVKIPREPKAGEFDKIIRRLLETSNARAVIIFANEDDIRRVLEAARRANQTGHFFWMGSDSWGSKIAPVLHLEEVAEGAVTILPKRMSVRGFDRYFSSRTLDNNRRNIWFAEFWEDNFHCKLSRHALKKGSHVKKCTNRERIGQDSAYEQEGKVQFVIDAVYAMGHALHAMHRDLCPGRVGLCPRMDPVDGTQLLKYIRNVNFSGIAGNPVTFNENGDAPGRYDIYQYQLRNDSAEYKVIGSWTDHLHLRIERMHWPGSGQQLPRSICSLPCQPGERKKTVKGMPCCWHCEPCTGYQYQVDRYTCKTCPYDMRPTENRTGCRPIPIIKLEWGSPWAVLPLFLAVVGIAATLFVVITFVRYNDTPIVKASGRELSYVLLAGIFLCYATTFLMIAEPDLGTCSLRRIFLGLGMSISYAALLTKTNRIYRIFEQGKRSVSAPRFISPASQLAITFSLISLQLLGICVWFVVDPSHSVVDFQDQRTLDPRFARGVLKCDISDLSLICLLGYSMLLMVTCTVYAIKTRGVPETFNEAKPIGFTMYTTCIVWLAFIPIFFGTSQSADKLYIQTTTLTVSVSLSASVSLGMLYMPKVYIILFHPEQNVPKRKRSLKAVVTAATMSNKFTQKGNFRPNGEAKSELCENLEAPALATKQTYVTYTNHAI

other mGluR subtypes = experiment: selectivity against all of the mGluR subtypes; conditions: 10 μM compound
Method in brief: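 Rat mGluR2, -3, -7, -8 and human mGluR6 were stably expressed in HEK cells coexpressing GIRK1/2. Rat mGluR5 was in HEK cells and rat mGluR1 in BHK cells. Cells received 10 μM final test compound or vehicle, then a full agonist concentration-response (glutamate; L-AP4 for mGluR7). mGluR1 instead: 1:3 compound series to 30 μM top final, EC20 then EC80 glutamate, blockade of EC80 response. Normalized to % Glu Max, triplicate.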

human mGluR4 [2] = biological target: T1, human mGluR4; conditions: compared to (−)-PHCCC

rat mGluR1, sequence (P23385 19-1199): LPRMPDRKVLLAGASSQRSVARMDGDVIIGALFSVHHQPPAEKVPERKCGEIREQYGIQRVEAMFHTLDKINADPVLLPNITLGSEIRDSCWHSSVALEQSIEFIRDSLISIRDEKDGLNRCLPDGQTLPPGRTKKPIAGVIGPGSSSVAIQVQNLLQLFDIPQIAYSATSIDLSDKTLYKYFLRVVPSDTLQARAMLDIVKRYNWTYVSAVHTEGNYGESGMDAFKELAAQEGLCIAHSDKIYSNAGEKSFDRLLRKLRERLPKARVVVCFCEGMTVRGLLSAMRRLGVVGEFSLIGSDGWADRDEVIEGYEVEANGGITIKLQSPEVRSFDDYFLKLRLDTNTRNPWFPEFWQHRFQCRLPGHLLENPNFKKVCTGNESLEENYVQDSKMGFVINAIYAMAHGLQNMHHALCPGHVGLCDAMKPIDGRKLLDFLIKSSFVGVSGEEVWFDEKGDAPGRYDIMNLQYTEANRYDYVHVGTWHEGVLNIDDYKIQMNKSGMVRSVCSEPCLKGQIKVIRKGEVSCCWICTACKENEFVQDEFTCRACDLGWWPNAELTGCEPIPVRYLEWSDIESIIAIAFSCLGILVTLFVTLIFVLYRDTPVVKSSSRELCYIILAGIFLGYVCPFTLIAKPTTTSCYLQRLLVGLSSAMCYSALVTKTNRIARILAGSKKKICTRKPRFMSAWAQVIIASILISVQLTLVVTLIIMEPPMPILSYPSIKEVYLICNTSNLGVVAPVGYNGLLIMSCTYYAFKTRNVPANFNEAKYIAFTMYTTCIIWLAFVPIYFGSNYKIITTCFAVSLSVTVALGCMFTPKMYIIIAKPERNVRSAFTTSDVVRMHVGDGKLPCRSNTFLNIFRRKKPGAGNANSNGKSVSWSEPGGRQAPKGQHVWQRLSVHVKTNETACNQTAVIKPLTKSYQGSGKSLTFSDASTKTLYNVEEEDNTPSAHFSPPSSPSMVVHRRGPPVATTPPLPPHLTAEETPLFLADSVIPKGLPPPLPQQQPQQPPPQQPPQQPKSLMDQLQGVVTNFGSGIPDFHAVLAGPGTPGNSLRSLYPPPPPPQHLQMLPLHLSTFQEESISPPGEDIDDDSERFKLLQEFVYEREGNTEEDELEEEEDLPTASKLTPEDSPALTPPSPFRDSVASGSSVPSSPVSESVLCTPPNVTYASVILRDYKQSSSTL

mGluR1 activity (rat mGluR1; result in words, NAM=negative allosteric modulator): devoid of any mGluR1 activity | EC50 (human mGluR4 [1]): 870 nM
SMILES: O=C(Nc1ccccn1)C12CC1/C(=N\O)c1ccccc1O2 (stereo not shown) [Compound 5i, (E)-7-(Hydroxyimino)-N-(pyridin-2-yl)-1,1a,7,7a-tetrahydrocyclopropa[b]chromene-1a-carboxamide]

% Glu Max (mGluR1) (rat mGluR1; rat mGluR1, normalized to percent maximal glutamate response): 23% | IC50 (rat mGluR1; read-out: mGluR1 IC50): 2100 nM
SMILES: O=C(Nc1ccccc1)C12CC1/C(=N\O)c1ccccc1O2 (racemic) [(±)-PHCCC, PHCCC]

agonist activity of compound added alone at higher concentrations (human mGluR4 [1]; >30 μM compound alone, data not shown): some intrinsic agonist activity | fold increase in potency against hmGluR4 (human mGluR4 [1]; listed as 10c): > 4 fold | fold increase in potency against hmGluR4 (human mGluR4 [1]; listed as (-)-10c): 4 fold | fold enhancement in efficacy (human mGluR4 [2]): 2 fold
SMILES: O=C(Nc1ccccn1)C12CC1/C(=N\O)c1ccccc1O2 (single isomer, unassigned; (-)) [(−)-10c]
activity against the other mGluR subtypes tested (other mGluR subtypes): devoid of activity | agonist activity of compound added alone (human mGluR4 [1]; 30 μM compound alone, before glutamate addition, calcium mobilization): do not exhibit agonist activity; also recorded: only act in the presence of glutamate
